“And” between values parts separate entries of the source, which are not always exact repeats. Equal entries are not always repeated.
How the values were obtained:
U2OS = assay: Multiplex assay against U2OS; assay type: toxicity, cell-based; details: human, number of replicates 2
Method in brief: (§1)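 Compound was added to live cells that had been stained at seeding with Hoechst33342, BioTracker Green Microtubule Cytoskeleton Dye, MitoTracker Red and Annexin V Alexa Fluor 680, and imaging followed on a CQ1 microscope at 37°C and 5% CO2. CellPathfinder machine-learning gating divided cells into Hoechst high-intensity objects or normal cells, normal cells into healthy, pyknosed or fragmented nuclei, and pyknosed cells into mitotic or apoptotic. Tubulin, mitochondrial-mass and membrane-permeability phenotypes are per cents of healthy-nucleus cells.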

Fibroblast = assay: Multiplex assay against human fibroblast; assay type: toxicity, cell-based; details: number of replicates 2; method in brief: as §1
[1] = 12 h, 1 µM, compound concentration 1 uM
[2] = 12 h, 10 µM, compound concentration 10 uM
[3] = 24 h, 1 µM, compound concentration 1 uM
[4] = 24 h, 10 µM, compound concentration 10 uM
[5] = 48 h, 1 µM, compound concentration 1 uM
[6] = 48 h, 10 µM, compound concentration 10 uM

With `O=C1NC(=NCc2cccs2)SC1=Cc1ccc2ncccc2c1` the “Population Apoptotic (%)” value (U2OS; [1]) was 100% and 60%, the “Population Healthy Nuclei (%)” value (U2OS; [1]) was 68% and 89% and the “Population Hoechst High Intensity Objects (%)” value (U2OS; [1]) was 0%. The “Population Membrane Permeable-Phenotype (%)” value (U2OS; [1]) was 0% and 1%, the “Population Mitochondria Different-Phenotype (%)” value (U2OS; [1]) was 0% and 1% and the “Population Normal (%)” value (U2OS; [1]) was 100%. For the same compound, the “Population Pyknosed Nuclei (%)” value (U2OS; [1]) was 9% and 6%, the “Population Tubulin-Different-Phenotype (%)” value (U2OS; [1]) was 59% and 88% and the “Population Apoptotic (%)” value (U2OS; [2]) was 71% and 81%. For the same compound, the “Population Healthy Nuclei (%)” value (U2OS; [2]) was 57% and 85%, the “Population Hoechst High Intensity Objects (%)” value (U2OS; [2]) was 0% and the “Population Membrane Permeable-Phenotype (%)” value (U2OS; [2]) was 5% and 7%. The “Population Mitochondria Different-Phenotype (%)” value (U2OS; [2]) was 0% and 4%, the “Population Mitotic Cells (%)” value (U2OS; [2]) was 28% and 18% and the “Population Normal (%)” value (U2OS; [2]) was 100%. For the same compound, the “Population Pyknosed Nuclei (%)” value (U2OS; [2]) was 21% and 8%, the “Population Tubulin-Different-Phenotype (%)” value (U2OS; [2]) was 31% and 33% and the “Population Apoptotic (%)” value (U2OS; [3]) was 63% and 61%. The “Population Fragmented Nuclei (%)” value (U2OS; [3]) was 11% and 4%, the “Population Healthy Nuclei (%)” value (U2OS; [3]) was 66% and 89% and the “Population Hoechst High Intensity Objects (%)” value (U2OS; [3]) was 0%. The “Population Membrane Permeable-Phenotype (%)” value (U2OS; [3]) was 5% and 0%, the “Population Mitochondria Different-Phenotype (%)” value (U2OS; [3]) was 0% and the “Population Mitotic Cells (%)” value (U2OS; [3]) was 36% and 38%. For the same compound, the “Population Normal (%)” value (U2OS; [3]) was 100%, the “Population Tubulin-Different-Phenotype (%)” value (U2OS; [3]) was 67% and 82% and the “Population Apoptotic (%)” value (U2OS; [4]) was 100% and 75%. For the same compound, the “Population Healthy Nuclei (%)” value (U2OS; [4]) was 56% and 79%, the “Population Hoechst High Intensity Objects (%)” value (U2OS; [4]) was 0% and the “Population Membrane Permeable-Phenotype (%)” value (U2OS; [4]) was 0% and 3%. For the same compound, the “Population Mitochondria Different-Phenotype (%)” value (U2OS; [4]) was 0% and 4%, the “Population Mitotic Cells (%)” value (U2OS; [4]) was 0% and 25% and the “Population Normal (%)” value (U2OS; [4]) was 100%. The “Population Pyknosed Nuclei (%)” value (U2OS; [4]) was 26% and 15%, the “Population Tubulin-Different-Phenotype (%)” value (U2OS; [4]) was 26% and 41% and the “Population Apoptotic (%)” value (U2OS; [5]) was 92% and 73%. For the same compound, the “Population Healthy Nuclei (%)” value (U2OS; [5]) was 57% and 88%, the “Population Hoechst High Intensity Objects (%)” value (U2OS; [5]) was 0% and the “Population Membrane Permeable-Phenotype (%)” value (U2OS; [5]) was 4% and 2%. The “Population Mitochondria Different-Phenotype (%)” value (U2OS; [5]) was 0%, the “Population Normal (%)” value (U2OS; [5]) was 100% and the “Population Tubulin-Different-Phenotype (%)” value (U2OS; [5]) was 70% and 90%. For the same compound, the “Population Apoptotic (%)” value (U2OS; [6]) was 84%, the “Population Fragmented Nuclei (%)” value (U2OS; [6]) was 17% and 12% and the “Population Healthy Nuclei (%)” value (U2OS; [6]) was 36% and 60%. For the same compound, the “Population Hoechst High Intensity Objects (%)” value (U2OS; [6]) was 2% and 0%, the “Population Membrane Permeable-Phenotype (%)” value (U2OS; [6]) was 6% and 4% and the “Population Mitotic Cells (%)” value (U2OS; [6]) was 15%. The “Population Normal (%)” value (U2OS; [6]) was 97% and 100%, the “Population Pyknosed Nuclei (%)” value (U2OS; [6]) was 46% and 26% and the “Population Tubulin-Different-Phenotype (%)” value (U2OS; [6]) was 60% and 55%. For the same compound, the “Population Apoptotic (%)” value (Fibroblast; [1]) was 31% and 38%, the “Population Fragmented Nuclei (%)” value (Fibroblast; [1]) was 17% and 11% and the “Population Healthy Nuclei (%)” value (Fibroblast; [1]) was 65% and 76%. For the same compound, the “Population Hoechst High Intensity Objects (%)” value (Fibroblast; [1]) was 0%, the “Population Membrane Permeable-Phenotype (%)” value (Fibroblast; [1]) was 4% and 3% and the “Population Mitochondria Different-Phenotype (%)” value (Fibroblast; [1]) was 0%. The “Population Mitotic Cells (%)” value (Fibroblast; [1]) was 68% and 61%, the “Population Normal (%)” value (Fibroblast; [1]) was 100% and the “Population Pyknosed Nuclei (%)” value (Fibroblast; [1]) was 16% and 12%. The “Population Tubulin-Different-Phenotype (%)” value (Fibroblast; [1]) was 5% and 6%, the “Total Cell Count” value (Fibroblast; [1]) was 193 and 211 and the “Population Apoptotic (%)” value (Fibroblast; [2]) was 50% and 51%. The “Population Fragmented Nuclei (%)” value (Fibroblast; [2]) was 13% and 9%, the “Population Healthy Nuclei (%)” value (Fibroblast; [2]) was 74% and 78% and the “Population Hoechst High Intensity Objects (%)” value (Fibroblast; [2]) was 0%. The “Population Membrane Permeable-Phenotype (%)” value (Fibroblast; [2]) was 2% and 4%, the “Population Mitochondria Different-Phenotype (%)” value (Fibroblast; [2]) was 0% and 1% and the “Population Mitotic Cells (%)” value (Fibroblast; [2]) was 50% and 48%. For the same compound, the “Population Normal (%)” value (Fibroblast; [2]) was 100%, the “Population Pyknosed Nuclei (%)” value (Fibroblast; [2]) was 12% and the “Population Tubulin-Different-Phenotype (%)” value (Fibroblast; [2]) was 34% and 20%. The “Total Cell Count” value (Fibroblast; [2]) was 190 and 238, the “Population Apoptotic (%)” value (Fibroblast; [3]) was 42% and 26% and the “Population Fragmented Nuclei (%)” value (Fibroblast; [3]) was 15% and 10%. The “Population Healthy Nuclei (%)” value (Fibroblast; [3]) was 66% and 72%, the “Population Hoechst High Intensity Objects (%)” value (Fibroblast; [3]) was 0% and the “Population Membrane Permeable-Phenotype (%)” value (Fibroblast; [3]) was 2% and 6%. The “Population Mitochondria Different-Phenotype (%)” value (Fibroblast; [3]) was 0%, the “Population Mitotic Cells (%)” value (Fibroblast; [3]) was 57% and 73% and the “Population Normal (%)” value (Fibroblast; [3]) was 100%. For the same compound, the “Population Pyknosed Nuclei (%)” value (Fibroblast; [3]) was 18% and 17%, the “Population Tubulin-Different-Phenotype (%)” value (Fibroblast; [3]) was 4% and 6% and the “Total Cell Count” value (Fibroblast; [3]) was 183 and 219. For the same compound, the “Population Apoptotic (%)” value (Fibroblast; [4]) was 69% and 61%, the “Population Fragmented Nuclei (%)” value (Fibroblast; [4]) was 10% and 12% and the “Population Healthy Nuclei (%)” value (Fibroblast; [4]) was 82% and 75%. For the same compound, the “Population Hoechst High Intensity Objects (%)” value (Fibroblast; [4]) was 0%, the “Population Membrane Permeable-Phenotype (%)” value (Fibroblast; [4]) was 4% and 2% and the “Population Mitochondria Different-Phenotype (%)” value (Fibroblast; [4]) was 1% and 3%. The “Population Mitotic Cells (%)” value (Fibroblast; [4]) was 30% and 38%.

Source: ChEMBL document CHEMBL5303300, “EUbOPEN Chemogenomics Library - Multiplex” (2023)
